Calls of active or inactive are those of the source.
What was measured:
Type in all cases: functional, cell-based
[1] = tested on: MCF7; assay: Cytotoxicity against human MCF7 cells incubated for 1 week by CellTiter 96 Aqueous One Solution based assay; conditions: time 1.0 weeks
Summary of the method: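 Cells (2 × 10^3/well, DMEM + 10% FBS, 37 °C, 5% CO2) treated with a concentration gradient of peptide for 1 week. MTS reagent added for 1 h, absorbance read at 490 nm, EC50 derived.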

[2] = tested on: MCF7; assay: Inhibition of colony formation in human MCF7 cells at 10 uM incubated for 2 weeks by crystal violet staining based assay
Summary of the method: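 Cells are seeded at 1 × 10^3/well and treated with peptide (10 μM) for 2 weeks, alone or with JQ1 5 μM, iJMJD6 10 μM, ICI 2.5 μM, or tamoxifen 3 μM (tamoxifen-resistant lines). Colonies are stained with crystal violet, dissolved in 10% acetic acid, and read at 590 nm. Three biological repeats.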

[3] = tested on: MCF7; assay: Inhibition of cell migration in human MCF7 cells at 10 uM incubated for 24 hrs by inverted microscopic assay
Summary of the method: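 Cells are seeded at 5 × 10^5/well and scratched at 80–90% confluence. They are kept in serum-free medium with peptide (10 μM); partner agents are JQ1 5 μM, iJMJD6 10 μM, or ICI 2.5 μM. Wound area is imaged by inverted microscope at 0 and 12 or 24 h. Wound closure % = (A0−A1)/A0 × 100. Three biological repeats.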

C[C@]12CC[C@@H]3c4ccc(O)cc4C[C@@H](CCCCCCCCC[S+]([O-])CCCC(F)(F)C(F)(F)F)[C@H]3[C@@H]1CC[C@@H]2O (stereo partly drawn)
active: Activity [1] | inhibition [2] | inhibition [3]
